Data reported in ChEMBL document CHEMBL1926550, “Synthesis and antibacterial activity of naphthyridone derivatives containing mono/difluoro-methyloxime pyrrolidine scaffolds” (2012).
In brackets after ≈: the same amount, converted by molar mass.

These molecules were tested on Staphylococcus aureus (assay: Antibacterial activity against methicillin-resistant Staphylococcus aureus 10-2 after 18 hrs by two fold serial dilution method). Conditions: 10-2, 18 h.
Type: functional
How it was run: (§1)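 Agar two-fold serial dilution in melted Mueller-Hinton agar, 128 to 0.008 μg/mL. Plates inoculated with 10⁴ cfu, incubated 35 °C for 18 h. MIC taken as lowest concentration giving no visible growth on the plate.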
Molecule `CO/N=C1\CN(c2nc3c(cc2F)c(=O)c(C(=O)O)cn3C2CC2)CC1CN` (configuration not stated) [GEMIFLOXACIN] has an MIC of 0.5 mg/L (≈ 1.28 µM).

These molecules were tested on Staphylococcus aureus (assay: Antibacterial activity against methicillin-sensitive Staphylococcus aureus 10-3 after 18 hrs by two fold serial dilution method). Conditions: 10-3, 18 h.
Type: functional
How it was run: (§2)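 Agar two-fold serial dilution in melted Mueller-Hinton agar, final concentrations 128 down to 0.008 μg/mL. Plates inoculated with 10⁴ cfu and incubated at 35 °C for 18 h. MIC taken as the lowest concentration giving no visible growth on the plate.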
Molecule `CO/N=C1\CN(c2nc3c(cc2F)c(=O)c(C(=O)O)cn3C2CC2)CC1CN` (configuration not stated) [GEMIFLOXACIN] has an MIC of 0.06 mg/L (≈ 0.154 µM).

These molecules were tested on Staphylococcus aureus (assay: Antibacterial activity against methicillin-resistant Staphylococcus aureus 10-2 infected KM mouse systemic infection model assessed as decrease in mouse mortality administered orally twice after 1 and 4 hrs post infection measured up to 7 days). Conditions: 10-2, po.
Type: functional
How it was run: (§3)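 Strains grown on MH agar at 35 °C for 18 h, suspended in gastric mucin. Male KM mice (19–21 g), groups of 10, infected intraperitoneally with 0.5 mL at 5–10× MLD. Four oral dose levels per drug at 1 and 4 h post infection. Mortality followed 7 days; ED50 with 95% confidence limits by Bliss method.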
`CO/N=C1\CN(c2nc3c(cc2F)c(=O)c(C(=O)O)cn3C2CC2)CC1CN` (configuration not stated) [GEMIFLOXACIN] was tested, and the ED50 was 14.9 mg/kg.

These molecules were tested on Pseudomonas aeruginosa (assay: Antibacterial activity against Pseudomonas aeruginosa 10-1 infected KM mouse systemic infection model assessed as decrease in mouse mortality administered orally twice after 1 and 4 hrs post infection measured up to 7 days). Conditions: 10-1, po.
Type: functional
How it was run: as §3
`CO/N=C1\CN(c2nc3c(cc2F)c(=O)c(C(=O)O)cn3C2CC2)CC1CN` (configuration not stated) [GEMIFLOXACIN] was tested, and the ED50 was 129 mg/kg.

What follows are molecules tested on Pseudomonas aeruginosa (assay: Antibacterial activity against Pseudomonas aeruginosa 10-3 after 18 hrs by two fold serial dilution method). Conditions: 10-3, 18 h.
Type: functional
How it was run: as §2
For `CO/N=C1\CN(c2nc3c(cc2F)c(=O)c(C(=O)O)cn3C2CC2)CC1CN` (configuration not stated) [GEMIFLOXACIN], the MIC was 2 mg/L (≈ 5.14 µM).

What follows are molecules tested on Enterococcus faecalis (assay: Antibacterial activity against Enterococcus faecalis 09-2 after 18 hrs by two fold serial dilution method). Conditions: 09-2, 18 h.
Type: functional
How it was run: as §2
Work on `CO/N=C1\CN(c2nc3c(cc2F)c(=O)c(C(=O)O)cn3C2CC2)CC1CN` (configuration not stated) [GEMIFLOXACIN] yielded an MIC of 4 mg/L (≈ 10.3 µM).

These molecules were tested on Staphylococcus aureus (assay: Antibacterial activity against methicillin-resistant Staphylococcus aureus 10-1 after 18 hrs by two fold serial dilution method). Conditions: 10-1, 18 h.
Type: functional
How it was run: as §1
Molecule `CO/N=C1\CN(c2nc3c(cc2F)c(=O)c(C(=O)O)cn3C2CC2)CC1CN` (configuration not stated) [GEMIFLOXACIN] has an MIC of 16 mg/L (≈ 41.1 µM).

Each molecule was assayed on Enterococcus faecium (assay: Antibacterial activity against Enterococcus faecium 09-2 after 18 hrs by two fold serial dilution method). Conditions: 09-2, 18 h.
Type: functional
How it was run: as §2
Molecule `CO/N=C1\CN(c2nc3c(cc2F)c(=O)c(C(=O)O)cn3C2CC2)CC1CN` (configuration not stated) [GEMIFLOXACIN] has an MIC of 16 mg/L (≈ 41.1 µM).

What follows are molecules tested on Staphylococcus aureus (assay: Antibacterial activity against methicillin-sensitive Staphylococcus aureus 10-1 after 18 hrs by two fold serial dilution method). Conditions: 10-1, 18 h.
Type: functional
How it was run: as §2
Molecule `CO/N=C1\CN(c2nc3c(cc2F)c(=O)c(C(=O)O)cn3C2CC2)CC1CN` (configuration not stated) [GEMIFLOXACIN] has an MIC of 0.008 mg/L (≈ 0.0205 µM).

Each molecule was assayed on Enterococcus faecium (assay: Antibacterial activity against Enterococcus faecium 09-3 after 18 hrs by two fold serial dilution method). Conditions: 09-3, 18 h.
Type: functional
How it was run: as §2
`CO/N=C1\CN(c2nc3c(cc2F)c(=O)c(C(=O)O)cn3C2CC2)CC1CN` (configuration not stated) [GEMIFLOXACIN] gave an MIC of 4 mg/L (≈ 10.3 µM).

These molecules were tested on Staphylococcus epidermidis (assay: Antibacterial activity against methicillin-resistant Staphylococcus epidermidis 10-2 after 18 hrs by two fold serial dilution method). Conditions: 10-2, 18 h.
Type: functional
How it was run: as §1
Work on `CO/N=C1\CN(c2nc3c(cc2F)c(=O)c(C(=O)O)cn3C2CC2)CC1CN` (configuration not stated) [GEMIFLOXACIN] yielded an MIC of 0.5 mg/L (≈ 1.28 µM).

These molecules were tested on Escherichia coli (assay: Antibacterial activity against Escherichia coli ATCC 25922 after 18 hrs by two fold serial dilution method). Conditions: ATCC 25922, 18 h.
Type: functional
How it was run: as §2
In the case of `CO/N=C1\CN(c2nc3c(cc2F)c(=O)c(C(=O)O)cn3C2CC2)CC1CN` (configuration not stated) [GEMIFLOXACIN], the MIC is reported as 0.008 mg/L (≈ 0.0205 µM).

Each molecule was assayed on Staphylococcus aureus (assay: Antibacterial activity against Staphylococcus aureus ATCC 25923 after 18 hrs by two fold serial dilution method). Conditions: ATCC 25923, 18 h.
Type: functional
How it was run: as §2
`CO/N=C1\CN(c2nc3c(cc2F)c(=O)c(C(=O)O)cn3C2CC2)CC1CN` (configuration not stated) [GEMIFLOXACIN] was tested, and the MIC was 0.008 mg/L (≈ 0.0205 µM).

The molecules below were run on Staphylococcus aureus (assay: Antibacterial activity against methicillin-sensitive Staphylococcus aureus 10-6 after 18 hrs by two fold serial dilution method). Conditions: 10-6, 18 h.
Type: functional
How it was run: as §2
For `CO/N=C1\CN(c2nc3c(cc2F)c(=O)c(C(=O)O)cn3C2CC2)CC1CN` (configuration not stated) [GEMIFLOXACIN], the MIC was 0.008 mg/L (≈ 0.0205 µM).

Each molecule was assayed on Escherichia coli (assay: Antibacterial activity against Escherichia coli 09-3 after 18 hrs by two fold serial dilution method). Conditions: 09-3, 18 h.
Type: functional
How it was run: as §2
`CO/N=C1\CN(c2nc3c(cc2F)c(=O)c(C(=O)O)cn3C2CC2)CC1CN` (configuration not stated) [GEMIFLOXACIN] gave an MIC of 16 mg/L (≈ 41.1 µM).

Each molecule was assayed on Staphylococcus aureus (assay: Antibacterial activity against methicillin-sensitive Staphylococcus aureus 10-4 after 18 hrs by two fold serial dilution method). Conditions: 10-4, 18 h.
Type: functional
How it was run: as §2
Work on `CO/N=C1\CN(c2nc3c(cc2F)c(=O)c(C(=O)O)cn3C2CC2)CC1CN` (configuration not stated) [GEMIFLOXACIN] yielded an MIC of 0.015 mg/L (≈ 0.0385 µM).

The molecules below were run on Staphylococcus aureus (assay: Antibacterial activity against methicillin-resistant Staphylococcus aureus 10-4 after 18 hrs by two fold serial dilution method). Conditions: 10-4, 18 h.
Type: functional
How it was run: as §1
Work on `CO/N=C1\CN(c2nc3c(cc2F)c(=O)c(C(=O)O)cn3C2CC2)CC1CN` (configuration not stated) [GEMIFLOXACIN] yielded an MIC of 16 mg/L (≈ 41.1 µM).

Each molecule was assayed on Staphylococcus epidermidis (assay: Antibacterial activity against methicillin-sensitive Staphylococcus epidermidis 10-1 after 18 hrs by two fold serial dilution method). Conditions: 10-1, 18 h.
Type: functional
How it was run: as §2
`CO/N=C1\CN(c2nc3c(cc2F)c(=O)c(C(=O)O)cn3C2CC2)CC1CN` (configuration not stated) [GEMIFLOXACIN] showed an MIC of 2 mg/L (≈ 5.14 µM).

The molecules below were run on Klebsiella pneumoniae (assay: Antibacterial activity against Klebsiella pneumoniae 10-1 after 18 hrs by two fold serial dilution method). Conditions: 10-1, 18 h.
Type: functional
How it was run: as §2
Molecule `CO/N=C1\CN(c2nc3c(cc2F)c(=O)c(C(=O)O)cn3C2CC2)CC1CN` (configuration not stated) [GEMIFLOXACIN] has an MIC of 0.015 mg/L (≈ 0.0385 µM).

Each molecule was assayed on Escherichia coli (assay: Antibacterial activity against Escherichia coli 09-1 after 18 hrs by two fold serial dilution method). Conditions: 09-1, 18 h.
Type: functional
How it was run: as §2
Molecule `CO/N=C1\CN(c2nc3c(cc2F)c(=O)c(C(=O)O)cn3C2CC2)CC1CN` (configuration not stated) [GEMIFLOXACIN] has an MIC of 16 mg/L (≈ 41.1 µM).

What follows are molecules tested on Klebsiella pneumoniae (assay: Antibacterial activity against Klebsiella pneumoniae 10-3 after 18 hrs by two fold serial dilution method). Conditions: 10-3, 18 h.
Type: functional
How it was run: as §2
With `CO/N=C1\CN(c2nc3c(cc2F)c(=O)c(C(=O)O)cn3C2CC2)CC1CN` (configuration not stated) [GEMIFLOXACIN] the MIC was 0.5 mg/L (≈ 1.28 µM).

The molecules below were run on Enterococcus faecium (assay: Antibacterial activity against Enterococcus faecium 09-1 after 18 hrs by two fold serial dilution method). Conditions: 09-1, 18 h.
Type: functional
How it was run: as §2
Work on `CO/N=C1\CN(c2nc3c(cc2F)c(=O)c(C(=O)O)cn3C2CC2)CC1CN` (configuration not stated) [GEMIFLOXACIN] yielded an MIC of 16 mg/L (≈ 41.1 µM).
